Data as given in ChEMBL document CHEMBL4425108, “A Selective and Slowly Reversible Inhibitor of l-Type Amino Acid Transporter 1 (LAT1) Potentiates Antiproliferative Drug Efficacy in Cancer Cells” (J Med Chem, 2016).
The source made the active and inactive calls. No cut-off for these calls is given here.

What was measured:
[1] = target: T1, Large neutral amino acids transporter small subunit 1 (Homo sapiens, UniProt Q01650); assay: Inhibition of LAT1 in human MCF7 cells assessed as potentiation of bestatin-induced antiproliferative activity by measuring reduction in cell viability at 25 uM measured after 48 hrs by resazurin dye-based fluorimetric analysis
Procedure, shortened: (§1)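 MCF-7 cells seeded 2 × 10^4/well on collagen-coated plates, treated one day later in growth medium with inhibitor (25 or 100 µM) plus bestatin or cisplatin (100 µM) for up to 3 days. Viability read daily by resazurin fluorescence (ex 560/em 590 nm). Viability is treated relative to untreated control. Mean ± SD, n=3.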

[2] = target: T1, Large neutral amino acids transporter small subunit 1; assay: Inhibition of LAT1 in human MCF7 cells assessed as potentiation of bestatin-induced antiproliferative activity by measuring reduction in cell viability at 25 uM measured after 72 hrs by resazurin dye-based fluorimetric analysis; procedure, shortened: as §1
[3] = Fraction unbound in mouse brain at 23 umol/kg, ip administered as bolus by LC-MS analysis; assay type: ADME, organism-based
Procedure, shortened: (§2)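 Unbound fraction was measured by equilibrium dialysis at 100 µM in mouse plasma and in brain, liver, kidney, heart and prostate homogenates.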

[4] = target: T1, Large neutral amino acids transporter small subunit 1; assay: Competitive inhibition of [14C]-L-leucine uptake at LAT1 in human MCF7 cells at 100 uM preincubated for 10 mins followed by addition of substrate measured during 5 mins by liquid scintillation counting; assay type: cell-based
Procedure, shortened: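 MCF-7 cells seeded 1 × 10^5/well, used one day later. Washed and pre-incubated 10 min at 37 °C in choline-chloride HBSS (Na+-free, 25 mM HEPES, pH 7.4), then 5 min at 37 °C with 0.157 µM [14C]-L-leucine plus 1-1000 µM inhibitor (DMSO blank). Ice-cold washes, NaOH lysis, scintillation counting. IC50 by nonlinear regression over 8 concentrations. Mean ± SD, n=3.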

[5] = target: T1, Large neutral amino acids transporter small subunit 1; assay: Inhibition of LAT1 in human MCF7 cells assessed as potentiation of bestatin-induced antiproliferative activity by measuring reduction in cell viability at 100 uM measured after 48 hrs by resazurin dye-based fluorimetric analysis; procedure, shortened: as §1
[6] = Terminal half life in mouse prostate at 23 umol/kg, ip administered as bolus by LC-MS analysis; assay type: ADME, organism-based, Prostate gland; details: read-out: beta t1/2
Procedure, shortened: (§3)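 Adult male mice (25 ± 5 g) given a single i.p. bolus of 23 µmol/kg, dosing solution 1.36 mM in 10% (v/v) DMSO, 20% (w/v) hydroxypropyl-β-cyclodextrin, 0.9% NaCl in water. Decapitation at time points 10–480 min; plasma, brain, liver, prostate, kidney, heart collected. Acetonitrile precipitation with repaglinide internal standard, LC-MS (ESI positive). tmax and t½β taken from concentration-time data; mean ± SEM, n=3.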

[7] = Fraction unbound in mouse kidney at 23 umol/kg, ip administered as bolus by LC-MS analysis; assay type: ADME, organism-based; procedure, shortened: as §2
[8] = Terminal half life in mouse kidney at 23 umol/kg, ip administered as bolus by LC-MS analysis; assay type: ADME, organism-based; details: read-out: beta t1/2
Procedure, shortened: (§4)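 Male adult mice (25 ± 5 g) given a single i.p. bolus at 23 µmol/kg. The dosing solution was 1.36 mM in 10% (v/v) DMSO, 20% (w/v) hydroxypropyl-β-cyclodextrin and 0.9% NaCl. Animals were decapitated at seven time points from 10 to 480 min. Plasma and tissues were acetonitrile-precipitated with repaglinide internal standard and analysed by LC-MS. Parameters were derived from concentration–time data, mean ± SEM (n=3).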

[9] = target: T1, Large neutral amino acids transporter small subunit 1; assay: Inhibition of LAT1 in human MCF7 cells assessed as potentiation of cisplatin-induced antiproliferative activity by measuring reduction in cell viability at 100 uM measured after 24 hrs by resazurin dye-based fluorimetric analysis; procedure, shortened: as §1
[10] = system: MCF7; assay: Antiproliferative activity against human MCF7 cells assessed as reduction in cell viability at 25 measured after 48 hrs by resazurin dye-based fluorimetric analysis; assay type: functional
Procedure, shortened: (§5)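 MCF-7 cells were seeded at 2 × 10^4 cells/well on collagen-coated plates and treated one day later. Agents were given alone or combined (25 or 100 µM with 100 µM partner drug) in growth medium for 3 days. Viability was read daily by resazurin fluorescence (ex 560/em 590 nm) and expressed relative to untreated controls.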

[11] = Tmax in mouse kidney at 23 umol/kg, ip administered as bolus by LC-MS analysis; assay type: ADME, organism-based; procedure, shortened: as §3
[12] = Terminal half life in mouse heart at 23 umol/kg, ip administered as bolus by LC-MS analysis; assay type: ADME, organism-based; details: read-out: beta t1/2; procedure, shortened: as §4
[13] = Terminal half life in mouse brain at 23 umol/kg, ip administered as bolus by LC-MS analysis; assay type: ADME, organism-based; details: read-out: beta t1/2; procedure, shortened: as §4
[14] = Cmax in mouse liver at 23 umol/kg, ip administered as bolus by LC-MS analysis; assay type: ADME, organism-based; parameters: dose 23 umol/kg, route intraperitoneal; details: in vivo; procedure, shortened: as §4
[15] = Unbound AUC (0 to 480 mins) in mouse plasma at 23 umol/kg, ip administered as bolus by LC-MS analysis; assay type: ADME, organism-based; details: in vivo
Procedure, shortened: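 Male mice (25 ± 5 g) dosed i.p. as a bolus at 23 µmol/kg in DMSO/hydroxypropyl-β-cyclodextrin/saline vehicle, sampled at time points 10–480 min; plasma and tissue homogenates (1:3 water) analysed by LC-MS. […] Mean ± SEM.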

[16] = system: MCF7; assay: Antiproliferative activity against human MCF7 cells assessed as reduction in cell viability at 25 uM measured after 24 hrs by resazurin dye-based fluorimetric analysis; assay type: functional; procedure, shortened: as §5
[17] = Fraction unbound in mouse liver at 23 umol/kg, ip administered as bolus by LC-MS analysis; assay type: ADME, organism-based; procedure, shortened: as §2
[18] = Plasma concentration in mouse at 23 umol/kg, ip measured after 180 mins; assay type: ADME, organism-based
[19] = target: T1, Large neutral amino acids transporter small subunit 1; assay: Drug uptake in human MCF7 cells assessed as LAT1 mediated drug transport per mg of protein at 100 uM measured 5 mins after cold wash by HPLC analysis; assay type: ADME, cell-based; details: mcf7, 5 min
Procedure, shortened: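 MCF-7 monolayers were incubated with 100 µM compound in HBSS at 37 °C for 5 or 30 min. Cells got three washes with ice-cold or warm (37 °C) HBSS; in the warm 30 min arm they were washed after 5 min and again after 30 min. Lysates (0.1 M NaOH) were quantified by HPLC-UV against a spiked lysate standard curve and normalised to protein (Bio-Rad assay).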

[20] = system: Mus musculus; assay: Binding affinity to LAT1 in mouse brain assessed as inhibition of [14C]-L-leucine uptake at 23 umol/kg, ip measured post perfusion with [14C]-L-leucine; assay type: functional, organism-based; details: TDE = time-dependent effect
Procedure, shortened: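 Mice under ketamine/xylazine anaesthesia had the right common carotid artery cannulated. Brains were perfused at 37 °C, 2.5 mL/min, for 30 s with 0.157 µM [14C]-L-leucine, then 2 s with analyte-free buffer at 4 °C. Perfusion took place 10 or 180 min after 23 µmol/kg i.p. dosing.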

[21] = system: MCF7; assay: Antiproliferative activity against human MCF7 cells assessed as reduction in cell viability at 100 measured after 72 hrs by resazurin dye-based fluorimetric analysis; assay type: functional; procedure, shortened: as §5
[22] = Terminal half life in mouse plasma at 23 umol/kg, ip administered as bolus by LC-MS analysis; assay type: ADME, organism-based; details: read-out: beta t1/2; procedure, shortened: as §3

T1 sequence (Q01650 whole entry): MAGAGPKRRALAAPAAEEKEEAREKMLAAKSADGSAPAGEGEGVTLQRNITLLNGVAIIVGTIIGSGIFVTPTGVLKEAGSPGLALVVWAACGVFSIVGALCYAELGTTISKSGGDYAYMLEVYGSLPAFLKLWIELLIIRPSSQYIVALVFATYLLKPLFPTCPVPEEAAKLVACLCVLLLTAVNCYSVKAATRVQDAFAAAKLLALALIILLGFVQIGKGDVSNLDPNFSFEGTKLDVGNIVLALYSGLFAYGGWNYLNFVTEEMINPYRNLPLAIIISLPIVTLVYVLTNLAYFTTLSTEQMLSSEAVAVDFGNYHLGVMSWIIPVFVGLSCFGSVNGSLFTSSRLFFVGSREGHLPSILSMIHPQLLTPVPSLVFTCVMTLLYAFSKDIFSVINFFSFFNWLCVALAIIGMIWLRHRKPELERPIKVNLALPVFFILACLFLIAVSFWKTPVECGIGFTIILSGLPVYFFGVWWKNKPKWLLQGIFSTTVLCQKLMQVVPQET

CNC(=O)COc1ccc(-c2c(C#N)c(NC(=O)c3cccc(C[C@H](N)C(=O)O)c3)n3c(nc4ccccc43)c2C#N)cc1
Activity [1]: 40.5% | Activity [2]: 52.6% | fraction unbound [3]: 0.0103 | inhibition [4]: 77.8% | Activity [5]: 42.7% | half-life [6]: 12 min | fraction unbound [7]: 0.0166 | half-life [8]: 41.8 min | Activity [9]: 65% | Activity [10]: inactive | Tmax [11]: 10 min | half-life [12]: 19.8 min | half-life [13]: 71.6 min | Cmax [14]: 38.7 nmol/g | fAUC [15]: 7.8 nmol/min/mL | Activity [16]: 13.9% | fraction unbound [17]: 0.0098 | concentration at 3 h [18]: 230 nM | Drug uptake [19]: 2.8 nmol/mg | Activity [20]: Tde | Activity [21]: 47.7% | half-life [22]: 44.9 min
